Source: ChEMBL document CHEMBL4715682, “Potent trifluoromethoxy, trifluoromethylsulfonyl, trifluoromethylthio and pentafluorosulfanyl containing (1,3,4-oxadiazol-2-yl)benzamides against drug-resistant Gram-positive bacteria” (RSC Med Chem, 2020)
In brackets after ≈: the same amount, converted by molar mass. Activity calls are given as the source filed them. No cut-off for these calls is given here.

Key:
Staphylococcus aureus [1] = experiment: Antibacterial activity against methicillin-resistant Staphylococcus aureus NRS383 assessed as inhibition of visible bacterial growth incubated for 18 to 20 hrs by CLSI method; format: functional; conditions: time 18-20 hrs
Procedure, shortened: (§1)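 CLSI broth microdilution. Strains grown aerobically overnight on tryptic soy agar at 37 °C, adjusted to 0.5 McFarland and diluted in cation-adjusted Mueller–Hinton broth to about 5×10^5 CFU/mL. Compounds and control drugs serially diluted across the plate. Incubated aerobically at 37 °C for 18-20 h. MIC is the lowest concentration with no visible growth.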

J774 = experiment: Cytotoxicity against mouse J774 cells assessed as reduction in cell viability at 32 ug/ml incubated for 24 hrs by MTS assay; format: cell-based; conditions: j774, 24 h, dose 32 µg/ml
Staphylococcus aureus [2] = experiment: Bactericidal activity against methicillin-resistant Staphylococcus aureus ATCC 33592 assessed as reduction in bacterial growth incubated for 18 hrs by CLSI method; format: functional
Staphylococcus aureus [3] = experiment: Antibacterial activity against vancomycin-resistant Staphylococcus aureus 12 assessed as inhibition of visible bacterial growth incubated for 18 to 20 hrs by CLSI method; format: functional; conditions: time 18-20 hrs; procedure, shortened: as §1
Staphylococcus aureus [4] = experiment: Antibacterial activity against methicillin-sensitive Staphylococcus aureus NRS 107 assessed as inhibition of visible bacterial growth incubated for 18 to 20 hrs by CLSI method; format: functional; conditions: time 18-20 hrs; procedure, shortened: as §1
Staphylococcus aureus [5] = experiment: Antibacterial activity against methicillin-resistant Staphylococcus aureus NRS385 assessed as inhibition of visible bacterial growth incubated for 18 to 20 hrs by CLSI method; format: functional; conditions: time 18-20 hrs; procedure, shortened: as §1
Staphylococcus aureus [6] = experiment: Antibacterial activity against methicillin-resistant Staphylococcus aureus NRS386 assessed as inhibition of visible bacterial growth incubated for 18 to 20 hrs by CLSI method; format: functional; conditions: time 18-20 hrs; procedure, shortened: as §1
Staphylococcus aureus [7] = experiment: Antibacterial activity against methicillin-resistant Staphylococcus aureus ATCC 33592 assessed as inhibition of visible bacterial growth incubated for 18 to 20 hrs by CLSI method; format: functional; conditions: time 18-20 hrs; procedure, shortened: as §1
Acinetobacter baumannii = experiment: Antibacterial activity against Acinetobacter baumannii ATCC 19606 RW4 assessed as inhibition of visible bacterial growth at 16 ug/ml incubated for 18 to 20 hrs by CLSI method; format: functional, organism-based; conditions: ATCC 19606 = CIP 70.34 = JCM 6841 RW4, dose 16.0 µg/ml, time 18-20 hrs; procedure, shortened: as §1
Staphylococcus aureus [8] = experiment: Antibacterial activity against methicillin-resistant Staphylococcus aureus NRS382 assessed as inhibition of visible bacterial growth incubated for 18 to 20 hrs by CLSI method; format: functional; conditions: time 18-20 hrs; procedure, shortened: as §1
Staphylococcus aureus [9] = experiment: Synergistic antibacterial activity against methicillin-resistant Staphylococcus aureus ATCC 33592 assessed as fractional inhibitory concentration index in presence of daptomycin by checkerboard assay; format: functional
Escherichia coli = experiment: Antibacterial activity against Escherichia coli ATCC 25404 assessed as inhibition of visible bacterial growth at 16 ug/ml incubated for 18 to 20 hrs by CLSI method; format: functional, organism-based; conditions: B ATCC 25404, dose 16.0 µg/ml, time 18-20 hrs; procedure, shortened: as §1
Enterococcus faecalis [10] = experiment: Antibacterial activity against vancomycin- resistant Enterococcus faecalis ATCC 51299 assessed as inhibition of visible bacterial growth incubated for 18 to 20 hrs by CLSI method; format: functional; conditions: time 18-20 hrs; procedure, shortened: as §1
Staphylococcus aureus [11] = experiment: Synergistic antibacterial activity against methicillin-resistant Staphylococcus aureus ATCC 33592 assessed as fractional inhibitory concentration index in presence of methicillin by checkerboard assay; format: functional
Staphylococcus aureus [12] = experiment: Antibacterial activity against methicillin-resistant Staphylococcus aureus NRS484 assessed as inhibition of visible bacterial growth incubated for 18 to 20 hrs by CLSI method; format: functional; conditions: time 18-20 hrs; procedure, shortened: as §1
Listeria monocytogenes = experiment: Antibacterial activity against Listeria monocytogenes ATCC 19111 assessed as inhibition of visible bacterial growth incubated for 18 to 20 hrs by CLSI method; format: functional; conditions: time 18-20 hrs
Procedure, shortened: (§2)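 Broth microdilution per CLSI. Strains grown aerobically overnight on TSA at 37 °C, suspended to 0.5 McFarland, diluted in CAMHB to about 5×10^5 CFU/mL. Agents serially diluted across plate; aerobic incubation 37 °C for 18-20 h. MIC = lowest concentration completely preventing visible growth.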

Staphylococcus aureus [13] = experiment: Antibacterial activity against methicillin-resistant Staphylococcus aureus NRS387 assessed as inhibition of visible bacterial growth incubated for 18 to 20 hrs by CLSI method; format: functional; conditions: time 18-20 hrs; procedure, shortened: as §1
Staphylococcus aureus [14] = experiment: Antibacterial activity against vancomycin-resistant Staphylococcus aureus 10 assessed as inhibition of visible bacterial growth incubated for 18 to 20 hrs by CLSI method; format: functional; conditions: time 18-20 hrs; procedure, shortened: as §1
Staphylococcus aureus [15] = experiment: Antibacterial activity against methicillin-resistant Staphylococcus aureus NRS483 assessed as inhibition of visible bacterial growth incubated for 18 to 20 hrs by CLSI method; format: functional; conditions: time 18-20 hrs; procedure, shortened: as §1
Caco-2 = experiment: Cytotoxicity against human Caco2 cells assessed as reduction in cell viability at 64 ug/ml incubated for 2 hrs by MTS assay; format: cell-based; conditions: caco-2, 2 h, dose 64 µg/ml
Staphylococcus aureus [16] = experiment: Antibacterial activity against methicillin-resistant Staphylococcus aureus ATCC 33592 assessed as reduction in bacterial count at 3 x MIC incubated upto 24 hrs by time kill analysis; format: functional; conditions: time hrs <=24
Procedure, shortened: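 Time-kill assay. […] Samples taken at 0, 2, 4, 8, 12 and 24 h, serially diluted in PBS and plated on tryptic soy agar. Viable CFU/mL counted after 18-20 h at 37 °C.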

Staphylococcus aureus [17] = experiment: Antibacterial activity against methicillin-resistant Staphylococcus aureus NRS384 assessed as inhibition of visible bacterial growth incubated for 18 to 20 hrs by CLSI method; format: functional; conditions: time 18-20 hrs; procedure, shortened: as §1
Staphylococcus aureus [18] = experiment: Antibacterial activity against methicillin-resistant Staphylococcus aureus NRS 119 assessed as inhibition of visible bacterial growth incubated for 18 to 20 hrs by CLSI method; format: functional; conditions: time 18-20 hrs; procedure, shortened: as §1
Streptococcus pneumoniae [19] = experiment: Antibacterial activity against […] Streptococcus pneumoniae ATCC 700677 assessed as inhibition of visible bacterial growth incubated for 18 to 20 hrs by CLSI method; format: functional; conditions: time 18-20 hrs; procedure, shortened: as §1
Staphylococcus aureus [20] = experiment: Antibacterial activity against methicillin-resistant Staphylococcus aureus NRS123 assessed as inhibition of visible bacterial growth incubated for 18 to 20 hrs by CLSI method; format: functional; conditions: time 18-20 hrs; procedure, shortened: as §1
Pseudomonas aeruginosa = experiment: Antibacterial activity against Pseudomonas aeruginosa ATCC 27853 assessed as inhibition of visible bacterial growth at 16 ug/ml incubated for 18 to 20 hrs by CLSI method; format: functional, organism-based; conditions: dose 16.0 µg/ml, time 18-20 hrs; procedure, shortened: as §1
Staphylococcus aureus [21] = experiment: Synergistic antibacterial activity against methicillin-resistant Staphylococcus aureus ATCC 33592 assessed as fractional inhibitory concentration index in presence of Vancomycin; format: functional
Staphylococcus aureus [22] = experiment: Synergistic antibacterial activity against methicillin-resistant Staphylococcus aureus ATCC 33592 assessed as fractional inhibitory concentration index in presence of linezolid by checkerboard assay; format: functional
Streptococcus pneumoniae [23] = experiment: Antibacterial activity against cephalosporin-resistant Streptococcus pneumoniae ATCC 51916 assessed as inhibition of visible bacterial growth incubated for 18 to 20 hrs by CLSI method; format: functional; conditions: time 18-20 hrs; procedure, shortened: as §1
Enterococcus faecalis [24] = experiment: Antibacterial activity against vancomycin- resistant Enterococcus faecalis ATCC 700221 assessed as inhibition of visible bacterial growth incubated for 18 to 20 hrs by CLSI method; format: functional; conditions: time 18-20 hrs; procedure, shortened: as §1
[25] = Hemolytic activity in human RBC at 128 ug/ml incubated for 60 mins relative to control; format: ADME, cell-based, Erythrocyte; conditions: red blood cells (erythrocytes), dose 128 µg/ml, read-out: Activity
Procedure, shortened: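 Single-donor human erythrocytes as a 5% v/v suspension in PBS. Compounds serially diluted in PBS, in triplicate, and incubated with RBCs at 37 °C for 60 min. PBS served as the negative control and Triton-X as the positive control. Samples spun at 4,000 rpm for 5 min and supernatant absorbance read at 540 nm. Percent hemolysis = 100×(sample−negative)/(positive−negative).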

Staphylococcus aureus [26] = experiment: Antibacterial activity against Staphylococcus aureus ATCC 25923 assessed as inhibition of visible bacterial growth incubated for 18 to 20 hrs by CLSI method; format: functional; conditions: time 18-20 hrs; procedure, shortened: as §1
[27] = tested on: Staphylococcus epidermidis; experiment: Antibacterial activity against Staphylococcus epidermidis NRS101 assessed as inhibition of visible bacterial growth incubated for 18 to 20 hrs by CLSI method; format: functional; conditions: time 18-20 hrs; procedure, shortened: as §2
Staphylococcus aureus [28] = experiment: Antibacterial activity against methicillin-sensitive Staphylococcus aureus ATCC 6538 assessed as inhibition of visible bacterial growth incubated for 18 to 20 hrs by CLSI method; format: functional; conditions: time 18-20 hrs; procedure, shortened: as §1

## O=C(Nc1nnc(-c2cccs2)o1)c1ccc(S(F)(F)(F)(F)F)cc1
Staphylococcus aureus [1]
  MIC: 1 µg/mL (≈ 2.52 µM)
J774
  Activity: Non-Toxic
Staphylococcus aureus [2]
  MBC: 1 µg/mL (≈ 2.52 µM)
Staphylococcus aureus [3]
  MIC: 0.125 µg/mL (≈ 0.315 µM)
Staphylococcus aureus [4]
  MIC: 0.125 µg/mL (≈ 0.315 µM)
Staphylococcus aureus [5]
  MIC: 0.5 µg/mL (≈ 1.26 µM)
Staphylococcus aureus [6]
  MIC: 0.125 µg/mL (≈ 0.315 µM)
Staphylococcus aureus [7]
  MIC: 0.5 µg/mL (≈ 1.26 µM)
Acinetobacter baumannii
  inhibition: inactive
Staphylococcus aureus [8]
  MIC: 0.5 µg/mL (≈ 1.26 µM)
Staphylococcus aureus [9]
  fractional inhibitory concentration index (FICI): 0.75
Escherichia coli
  inhibition: inactive
Enterococcus faecalis [10]
  MIC: 2 µg/mL (≈ 5.03 µM)
Staphylococcus aureus [11]
  fractional inhibitory concentration index (FICI): 0.5
Staphylococcus aureus [12]
  MIC: 0.5 µg/mL (≈ 1.26 µM)
Listeria monocytogenes
  MIC: 0.125 µg/mL (≈ 0.315 µM)
Staphylococcus aureus [13]
  MIC: 0.25 µg/mL (≈ 0.629 µM)
Staphylococcus aureus [14]
  MIC: 0.25 µg/mL (≈ 0.629 µM)
Staphylococcus aureus [15]
  MIC: 0.25 µg/mL (≈ 0.629 µM)
Caco-2
  Activity: Non-Toxic
Staphylococcus aureus [16]
  Activity: 3.96 log10CFU/ml
Staphylococcus aureus [17]
  MIC: 0.5 µg/mL (≈ 1.26 µM)
Staphylococcus aureus [18]
  MIC: 0.06 µg/mL (≈ 0.151 µM)
Streptococcus pneumoniae [19]
  MIC: 0.125 µg/mL (≈ 0.315 µM)
Staphylococcus aureus [20]
  MIC: 0.25 µg/mL (≈ 0.629 µM)
Pseudomonas aeruginosa
  inhibition: inactive
Staphylococcus aureus [21]
  fractional inhibitory concentration index (FICI): 1
Staphylococcus aureus [22]
  fractional inhibitory concentration index (FICI): 1.5
Streptococcus pneumoniae [23]
  MIC: 0.25 µg/mL (≈ 0.629 µM)
Enterococcus faecalis [24]
  MIC: 2 µg/mL (≈ 5.03 µM)
[25]
  hemolysis at 1 h, 128 ug/ml: 9%
Staphylococcus aureus [26]
  MIC: 0.25 µg/mL (≈ 0.629 µM)
[27]
  MIC: 0.06 µg/mL (≈ 0.151 µM)
Staphylococcus aureus [28]
  MIC: 0.5 µg/mL (≈ 1.26 µM)
